According to the M2OR odorant receptor database:

target: T1, OR52D1 (Homo sapiens) (UniProt Q9H346); settings: stereoisomer not certain
T1 sequence (whole entry): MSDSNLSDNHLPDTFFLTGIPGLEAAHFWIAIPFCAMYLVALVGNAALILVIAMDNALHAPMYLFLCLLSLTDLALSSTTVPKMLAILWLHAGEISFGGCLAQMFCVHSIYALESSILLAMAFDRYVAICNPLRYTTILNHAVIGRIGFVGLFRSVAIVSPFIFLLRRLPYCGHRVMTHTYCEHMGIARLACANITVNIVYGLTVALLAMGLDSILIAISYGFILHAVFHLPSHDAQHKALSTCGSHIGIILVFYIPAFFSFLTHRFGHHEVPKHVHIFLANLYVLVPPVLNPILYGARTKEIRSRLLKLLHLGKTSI
Method in brief: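 Each entry records the cell line, G-protein, co-transfected protein and tags used. Methods varied with the source, often transient luciferase assays in mammalian cell lines. A receptor–molecule pair is called responsive (active) if the original authors judged its signal statistically different from baseline and non-responsive (inactive) otherwise.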

SMILES	odorant receptor agonist call
CCCCCCCCC(C)=O	active
O=c1ccc2ccccc2o1	inactive
COc1ccccc1	active
CCCCCC1C(=O)CCC1CC(=O)OC (configuration not stated)	inactive
CCCCCCCCCC(=O)OCC	inactive
CCCCCCCC(=O)OCC	inactive
c1ccc2ncccc2c1	inactive
CCCCC(CC)CO (configuration not stated)	inactive
CC=Cc1ccc(OC)cc1	active
CCOC(=O)C(C)C	inactive
O=C(O)C=Cc1ccccc1	active
Cc1occc(=O)c1O	inactive
CCCC(=O)SC	active
CCCCCCCCCCCC(=O)O	inactive
CC(C)=CCCC(C)CC=O (configuration not stated)	inactive
CCCCCCCCCO	active
CCCCCCC(=O)CC	active
CCCCCC(O)CC (configuration not stated)	inactive
CCCCCCCCCCCCO	inactive
CCCCCCCO	inactive
CCCCCC(=O)CC	active
c1ccc2scnc2c1	active
CC(C)=CCCC(C)=CC#N	active
CC(=O)C=CC1=C(C)CCCC1(C)C	active
CCCCCCCCCC(=O)[O-].[H+]	inactive
CC(C)=CCCC(C)=CCO	inactive
CCCCOC(=O)CCC	active
